Cl transport mod = KCC2 cotransporter modulators, thallium flux, primary screen, cell-based, HEK293 KCC2, FluoZin-2 fluorescence, MLSMR; B-score of Tl+ flux slope (higher = more flux/activation; lower = inhibition) at 10 µM; KCC2 cells, thallium flux FluoZin-2 fluorescence; AID 1456, 2008; 2.2% of 190,000 active;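 active = thallium flux slope and its plate-corrected score both differing from the plate sample mean at a set confidence after two filtering rounds, in either direction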;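 note: slope of fluorescence scaled to starting intensity during 10 to 20 s after thallium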
ROMK primary = ROMK potassium channel modulators, primary screen, cell-based, thallium flux, MLSMR library | ATP-sensitive inward rectifier potassium channel 1 (Homo sapiens), P48048 | B-score at 10 µM | 2% of 130,000 active | Tet-inducible ROMK, thallium flux fluorescence; actives lie on both sides;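 active = signal ratio slope over the read window, or its plate-corrected B-score, at least 3 SD from the plate mean, either direction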;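 note: B-score of the F/F0 ratio slope over 7 to 12 s after thallium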
PMI act hi M6P = human PMI activators, high substrate, primary screen, biochemical, fluorescence intensity, near-saturating mannose 6-phosphate; Mannose-6-phosphate isomerase (Homo sapiens), P34949; coupled PMI enzyme assay, resazurin fluorescence, 20 min; stronger effect = higher value; 1 = untreated enzyme, 0 = substrate-free blank; activation factor at 20 µM; 0.34% of 190,000 active; AID 1216, 2008;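 active = activation factor of 2 or more at 20 µM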
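Test system: human phosphomannose isomerase with PGI, G6PDH, diaphorase coupling enzymes; amount: 15 ng/mL PMI; incubation: enzyme reaction with compound 20 min at room temperature; technique: resorufin fluorescence (Ex 544/Em 590 nm) from resazurin via diaphorase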
ABCB1 block = ABCB1 efflux pump inhibitors, primary screen, cell-based, multiplex, flow cytometry, ABCG2 counter-screen; ATP-dependent translocase ABCB1 (Homo sapiens), P08183; CCRF-Adr cells, JC-1 efflux; inhibition, % at 6.6 µM; 0.067% of 190,000 active; AID 1326, 2008; in the data active = inhibition above about 40%;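 note: 0% = vehicle and 100% = reference inhibitor; higher value means more JC-1 retained so stronger ABCB1 efflux block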
Target sequence (P08183 whole entry, looked up): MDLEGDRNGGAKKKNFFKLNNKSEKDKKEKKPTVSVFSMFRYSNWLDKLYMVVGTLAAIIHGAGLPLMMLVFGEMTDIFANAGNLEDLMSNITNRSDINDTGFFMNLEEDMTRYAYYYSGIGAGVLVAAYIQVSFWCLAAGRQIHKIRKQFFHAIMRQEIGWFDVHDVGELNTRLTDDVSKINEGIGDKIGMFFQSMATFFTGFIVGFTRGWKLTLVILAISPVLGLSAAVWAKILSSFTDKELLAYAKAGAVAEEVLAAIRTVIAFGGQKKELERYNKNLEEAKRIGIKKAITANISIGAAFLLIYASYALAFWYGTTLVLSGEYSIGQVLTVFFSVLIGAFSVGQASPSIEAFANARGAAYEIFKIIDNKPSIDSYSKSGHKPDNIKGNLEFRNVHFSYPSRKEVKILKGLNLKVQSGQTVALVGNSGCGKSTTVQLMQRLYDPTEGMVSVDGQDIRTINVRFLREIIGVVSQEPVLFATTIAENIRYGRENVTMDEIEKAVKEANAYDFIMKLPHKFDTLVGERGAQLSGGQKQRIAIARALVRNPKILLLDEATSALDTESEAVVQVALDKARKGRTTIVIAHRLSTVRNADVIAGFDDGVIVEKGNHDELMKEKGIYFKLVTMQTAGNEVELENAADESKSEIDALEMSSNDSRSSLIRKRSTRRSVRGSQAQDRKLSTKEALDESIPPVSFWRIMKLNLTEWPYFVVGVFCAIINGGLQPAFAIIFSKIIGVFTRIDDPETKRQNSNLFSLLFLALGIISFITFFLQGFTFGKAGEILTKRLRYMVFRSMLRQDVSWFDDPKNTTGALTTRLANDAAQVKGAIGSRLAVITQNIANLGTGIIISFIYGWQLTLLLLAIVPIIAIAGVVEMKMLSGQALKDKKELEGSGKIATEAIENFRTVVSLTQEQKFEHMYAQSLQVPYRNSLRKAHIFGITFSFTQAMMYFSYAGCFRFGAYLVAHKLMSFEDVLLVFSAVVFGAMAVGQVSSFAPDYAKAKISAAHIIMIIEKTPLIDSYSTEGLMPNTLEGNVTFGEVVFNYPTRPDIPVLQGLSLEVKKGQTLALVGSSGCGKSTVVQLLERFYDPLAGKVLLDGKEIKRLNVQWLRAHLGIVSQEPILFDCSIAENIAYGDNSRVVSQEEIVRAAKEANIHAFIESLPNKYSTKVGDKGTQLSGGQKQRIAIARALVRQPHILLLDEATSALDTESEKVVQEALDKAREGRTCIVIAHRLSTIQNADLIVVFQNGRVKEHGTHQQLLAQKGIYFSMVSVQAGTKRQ
ABCG2 block = ABCG2 efflux pump inhibitors, primary screen, multiplex with ABCB1, IgMXP3 cells, flow cytometry. JC-1 efflux. 0.1% of 190,000 active. Broad substrate specificity ATP-binding cassette transporter ABCG2 (Homo sapiens), Q9UNQ0. inhibition, % at 6.6 µM;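 active = inhibition above 80%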;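 note: 0% = DMSO and 100% = nicardipine control wells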
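material = IgMXP3 (ABCG2) plus far-red-tagged CCRF-Adr (ABCB1) cells | amount = 3 million cells/mL, equal mix of both lines | also added = JC-1 transporter substrate | dosing = one concentration, 6.6 µM final | schedule = 10 min at 25 °C | measured by = flow cytometric JC-1 green MFI at 530 nm | read-out basis = percent efflux inhibition, scaled nicardipine 100% to DMSO 0%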
PMI activator = activators of human PMI, primary screen, biochemical, fluorescence intensity, near-Km mannose 6-phosphate | activation factor at 20 µM | 0.005% of 190,000 active | purified human PMI, coupled resazurin fluorescence, 20 min; stronger effect = higher value; 1 = vehicle control, 0 substrate-free wells;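 active = activation factor of 2 or more at 20 µM, relative to plate controls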
ABCB1 confirm = ABCB1 efflux pump inhibitors, confirmation, cell-based, single point, ABCG2 counter-screen; shares compounds with ABCG2 block; CCRF-Adr cells, JC-1 efflux, flow cytometry; inhibition, % at 6.6 µM; 7% of 270 active;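 active = inhibition of pump activity above 50%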;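 note: 0% = DMSO and 100% = nicardipine full pump inhibition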
ABCG2 single pt = ABCG2 efflux pump inhibitors, confirmation, single point, IgMXP3 cells, ABCB1 counter-screen paired | shares compounds with ABCG2 block | JC-1 efflux, flow cytometry | inhibition, % at 6.6 µM | 6% of 270 active;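 active = inhibition above 50%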;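 note: 0% = DMSO wells and 100% = nicardipine pump inhibitor wells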
IgMXP3 fluor = compound autofluorescence in ABCG2-expressing IgMXP3 cells, confirmation, artefact control for ABC transporter inhibitor project, cell-based, 488/530 nm, flow cytometry; shares compounds with ABCG2 block; compound autofluorescence 488/530 nm; stronger effect = higher value; fluorescence at 6.6 µM; 30% of 270 active; AID 1480, 2009;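 active = fluorescence in ABCG2-expressing cells above the plate's control-well mean plus 3 SD, cut at about 15 in these data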;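 note: median cell fluorescence with compound minus that of DMSO-treated control cells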
CCRF-Adr fluor = compound autofluorescence in ABCB1-expressing CCRF-Adr cells, confirmation, artefact control for ABC transporter inhibitor project, cell-based, 488/530 nm, flow cytometry | shares compounds with ABCG2 block | compound autofluorescence 488/530 nm; stronger effect = higher value | fluorescence at 6.6 µM | 30% of 270 active;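 active = fluorescence beyond the plate control mean plus 3 SD, with a fluorescence-to-maximum score over 2, cut at about 25 in these data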
The depositor's hits bear a star; . = no result given; + = active, no number. In the library only some 3.3% were active in any assay of this set; here they are far more common.

SMILES	Cl transport mod	ROMK primary	PMI act hi M6P	ABCB1 block	ABCG2 block	PMI activator	ABCB1 confirm	ABCG2 single pt	IgMXP3 fluor	CCRF-Adr fluor
Cc1cc(/C=C(\C#N)C(=O)O)c(C)n1CC(C)C	1.3	.	1	+	+	1	-2	-5	40*	4.4
COc1cc(C(=O)N/N=C/c2ccc(OC)c(CN3CCN(c4ccc(F)cc4)CC3)c2)ccc1O	-0.96	1.7	0.8	45*	16	0.8	64*	37	-2	-3.1
O=[N+]([O-])c1ccc(Nc2nc(Cl)nc(NCCO)n2)cc1	0.59	0.015	1.1	2	66	1.2	2	55*	-2.2	-5
Cc1ccc2nc(/C(C#N)=C\c3ccc([N+](=O)[O-])o3)[nH]c2c1	-0.62	-1.2	0.8	61*	0	0.9	11	24	42*	47*
COc1cccc(/C=N/Nc2ccc(C(=O)O)cc2)c1O	-0.76	-0.29	1.6	0	1	1.6	.	.	.	.
O=C(O)c1cccc(Nc2cc(Cl)c3nonc3c2[N+](=O)[O-])c1	0.42	0.68	0.6	0	0	0.9	.	.	.	.
O=C(Nc1ccc(Br)cc1)c1cccc(N2C(=O)C3C4CCC(C4)C3C2=O)c1 (centres undefined)	0.91	.	0.9	1	3	1	.	.	.	.
COc1ccc(-c2nn(-c3ccccc3)cc2/C=C/C(=O)N2CCN(c3ccccn3)CC2)cc1	-1.6	0.62	1	48*	33	1	33	22	18*	4.3
COc1ccc(-c2cc(C#N)nc(Oc3ccc(Cl)cc3)n2)cc1	0.13	.	1.1	0	84*	1	11	10	35*	26*
O=C(O)c1ccccc1-c1nc2ccccc2c(=O)n1O	0.0052	0.96	0.9	0	3	1	.	.	.	.
O=C(NCCO)C(O)C(O)C(=O)NCCO (centres undefined)	-0.094	.	1	-2	3	1	.	.	.	.
CCN(CC)c1ccc(/C=c2\sc3nnc(-c4ccccc4Cl)n3c2=O)cc1	.	.	0.9	60*	78	0.9	28	-54	202*	204*
COCCNC(=O)c1ccc(NS(C)(=O)=O)cc1	-0.18	1.6	1	1	23	0.9	.	.	.	.
CCOC(=O)C(=CN(CCc1ccccc1)CC(=O)OC)C(=O)OCC	3.7	-0.28	1	1	10	1	.	.	.	.
Cc1cc([N+](=O)[O-])ccc1NC(=O)Nc1ccccc1F	-0.35	0.4	1	2	106*	1	1	40	-0.99	4
CCC(C)NC(=O)COC(=O)c1ccccc1OCC(=O)Nc1ccc(Br)cc1 (centres undefined)	0.013	.	1.2	1	21	1.1	.	.	.	.
CC(SCc1ccccc1)C(=O)NN=C1CCN(C)CC1 (centres undefined)	0.061	.	0.9	0	7	0.9	.	.	.	.
O=S(=O)(c1ccc(Cl)cc1)N1CCN=C1SCc1ccc(Cl)c(Cl)c1	-0.043	.	0.9	-1	86*	0.8	-7	0	-1.3	16
Clc1ccc(-c2csc(N/N=C/c3cccnc3)n2)c(Cl)c1	0.47	0.21	1.2	0	0	1.2	.	.	.	.
O=C(COC(=O)c1ccccc1OCC(=O)Nc1ccc(Br)cc1)Nc1ccccc1	0.29	0.042	1	3	84*	0.9	1	26	-0.79	-0.74
COc1ccc(/C=N/NC(=O)c2ccccc2F)cc1CN1CCN(c2ccc(F)cc2)CC1	-0.025	-0.63	0.9	52*	24	0.8	31	7	0.36	-2.3
CCN1/C(=C/c2ccc3cccc(C)c3[n+]2CC)Sc2ccccc21	.	.	1.1	34	+	1	26	69*	304*	305*
Cc1ccccc1Cn1cc(S(=O)(=O)CC(=O)Nc2nccs2)c2ccccc21	-0.48	.	0.9	9	83*	1	7	14	-1.1	-2.1
Cc1ccc(/C=C2\CCC3=C2OC(N)=C(C#N)C3c2ccc(C)cc2)cc1 (centres undefined)	0.098	-4.9*	0.7	56*	85*	1	-1	10	65*	87*
Cc1cc(-c2sccc2Br)nc(-n2cccc2)n1	-0.36	0.18	1.3	1	92*	1.5	1	33	-1.9	-4.7
SMILES	Cl transport mod	ROMK primary	PMI act hi M6P	ABCB1 block	ABCG2 block	PMI activator	ABCB1 confirm	ABCG2 single pt	IgMXP3 fluor	CCRF-Adr fluor
O=C(CNC(=O)C12CC3CC(CC(C3)C1)C2)N/N=C\c1ccccn1	-0.37	0.8	0.9	0	0	1	.	.	.	.
FC(F)(F)c1cc(C(F)(F)F)c2ccc(N3CCN(c4ccc(Cl)cc4)CC3)nc2n1	-0.31	.	1	0	1	0.9	.	.	.	.
O=S(=O)(c1ccc(Br)cc1)N1CCN(c2cc(-c3ccccc3)nc3ncnn23)CC1	-1.7	.	0.9	60*	52	0.9	37	23	3.5	7.2
O=C(Nc1nc2ccc([N+](=O)[O-])cc2s1)c1c(F)cccc1F	0.00085	-0.18	1	1	80	1.1	0	30	-3.4	-5.7
CCOc1cc(CNCCSc2nnnn2C)cc(Br)c1OCc1ccc(F)cc1	0.089	.	1.1	10	105*	1	1	11	-1.8	34*
COc1ccc(C(CC(=O)c2ccccc2)CC(=O)c2ccccc2)cc1	-0.44	.	.	.	.	.	.	.	.	.

Screening results as filed in PubChem.
